Assay outcomes deposited in PubChem BioAssay by several laboratories.
Sampled rows, rich in hits. Any-hit rate of the full collection: about 12%.
Rad51 HR inh – human RAD51 strand exchange inhibitors, primary screen, biochemical, fluorescence | DNA repair protein RAD51 homolog 1 (Homo sapiens), Q06609 | hRad51 DNA strand exchange, fluorescence dequenching | inhibition, % at 10 µM | 0.085% of 200,000 active;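 active = inhibition above 40% at the single screening dose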;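 note: 0% = DMSO control wells and 100% = blanks with heterologous ssDNA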
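Assay system: Human Rad51 nucleoprotein filaments preassembled on unlabelled ssDNA | Reagent: Donor/quencher-labelled 47-bp dsDNA substrate | Doses: One concentration, 10 µM final | Times: 37 °C 15-min filament assembly, 30-min compound preincubation, 15-min exchange | Technique: Fluorescein emission 520 nm, excitation 485 nm | Benchmarks: Plate control and blank wells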
Wee1 degr inh – Wee1 degradation inhibitors, primary screen, cell-based, HeLa, Wee1K328M-luciferase, luminescence. HeLa Luc-Wee1K328M stability; 100% = proteasome inhibitor MG132 effect. Wee1-like protein kinase (Homo sapiens), P30291. reporter increase, % at 5 µM. 1.2% of 220,000 active;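 active = activation above the mean of all tested compounds plus 3 SD, set per screening run, cut at about 8.8% in these data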;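 note: cells exposed to compound for 20 h before luminescence read; 0% = DMSO alone and 100% = MG132 at 30 µM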
Target sequence (P30291 whole entry K328M): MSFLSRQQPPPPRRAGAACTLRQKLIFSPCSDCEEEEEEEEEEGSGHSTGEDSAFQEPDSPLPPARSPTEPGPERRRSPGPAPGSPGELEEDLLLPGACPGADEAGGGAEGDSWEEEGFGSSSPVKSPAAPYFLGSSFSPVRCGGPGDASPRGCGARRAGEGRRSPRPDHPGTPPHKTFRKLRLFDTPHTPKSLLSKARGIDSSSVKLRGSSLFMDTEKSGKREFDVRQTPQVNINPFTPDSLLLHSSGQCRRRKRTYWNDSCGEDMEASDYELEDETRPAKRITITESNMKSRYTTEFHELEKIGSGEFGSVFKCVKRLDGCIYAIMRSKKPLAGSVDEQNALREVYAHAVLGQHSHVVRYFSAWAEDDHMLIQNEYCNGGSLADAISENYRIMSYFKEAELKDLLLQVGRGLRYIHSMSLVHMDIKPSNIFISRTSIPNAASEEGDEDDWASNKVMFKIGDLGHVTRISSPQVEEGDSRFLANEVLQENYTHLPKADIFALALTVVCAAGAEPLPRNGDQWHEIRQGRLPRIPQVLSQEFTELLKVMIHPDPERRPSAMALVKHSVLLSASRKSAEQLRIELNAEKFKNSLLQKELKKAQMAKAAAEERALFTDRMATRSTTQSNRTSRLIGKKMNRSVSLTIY
L major viab – Leishmania major promastigote growth inhibition, primary screen. AID 1063, 2008. inhibition, % at 10 µM. Leishmania major promastigotes, resazurin fluorescence viability. 9% of 200,000 active;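 note: promastigotes grown with compound for 44 hours at 28 °C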
CHOP inhibitor – inhibitors of CHOP promoter induction, primary screen, cell-based, unfolded protein response, luciferase reporter | CHO-K1 CHOP-promoter luciferase, tunicamycin-induced, 15-18 h | inhibition, % at 10 µM | 3.8% of 220,000 active;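 active = compounds that reduced the stress-induced luciferase reporter signal by more than about 70% of percent inhibition, limit read from the data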;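 note: 0% = tunicamycin plus vehicle and 100% = wells without tunicamycin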
Arbovirus anti – antivirals against arbovirus infection, primary screen, cell-based, full library, 10K replicate subset. arbovirus infection cell-based antiviral screen. 0.37% of 200,000 active. inhibition, % at 10 µM; in the data active = inhibition above about 30%
PKD1 kinase inh – inhibitors of human PKD1 kinase, biochemical, fluorescence polarization | inhibition, % (test concentration not listed) | PKD1 kinase fluorescence polarization assay | 0.056% of 200,000 active
Active calls of the source: *. Cut-off read from the data, not from the text of the source, unless noted: active = inhibition above about 50%; inactive = the rest.

How did O=C(N/N=C/C(Br)=C/c1ccccc1)c1cccs1 do in these assays?
Rad51 HR inh: 2.1; Wee1 degr inh: 6.3; L major viab: 8.3; CHOP inhibitor: -46.5; Arbovirus anti: -1.2; PKD1 kinase inh: -7.5

Results for COC(=O)c1ccc(S(=O)(=O)NC(C)(C)C)n1C ?
Rad51 HR inh: 23.6; Wee1 degr inh: -1.5; CHOP inhibitor: -3.2

Results for COc1cc(C(=O)OCC(=O)NC(=O)C2CCCCC2)ccc1OC(F)F ?
Rad51 HR inh: 11.4; Wee1 degr inh: 9.8*; L major viab: -3.9; CHOP inhibitor: 43.2; Arbovirus anti: 5.5; PKD1 kinase inh: -8.5

What do the screens show for `CCOC(=O)C(NC(=O)c1cccc(Cl)c1)(OCc1ccc(F)cc1)C(F)(F)F` (configuration not stated)?
Rad51 HR inh: 2.7; Wee1 degr inh: 3.7; L major viab: 5.8; CHOP inhibitor: 56.8; Arbovirus anti: 48.8*; PKD1 kinase inh: 5.2

What do the screens show for `CCCCCCOc1ccc(-c2ccc(C#N)cn2)cc1`?
Rad51 HR inh: -7.4; Wee1 degr inh: 0.3; L major viab: -6.0; CHOP inhibitor: 73.7*; Arbovirus anti: 15.1; PKD1 kinase inh: -8.4

What do the screens show for `N#Cc1ccc(N=c2ssnc2Cl)cc1`?
Rad51 HR inh: -2.7; Wee1 degr inh: 3.6; L major viab: -7.4; CHOP inhibitor: 86.4*; Arbovirus anti: 2.0; PKD1 kinase inh: -1.6

Results for CCC(C)C(NC(=O)OC(C)(C)C)C(=O)NC(C(=O)NC(C)C(N)=O)C(C)C (configuration not stated) ?
Rad51 HR inh: -21.3; Wee1 degr inh: 1.4; L major viab: -2.3; CHOP inhibitor: 57.7; Arbovirus anti: 1.3; PKD1 kinase inh: -5.2

How did O=C1CSC2(N1)C1CC3CC(C1)CC2C3 (configuration not stated) do in these assays?
Wee1 degr inh: 0.3; CHOP inhibitor: 5.3

How did Oc1c(N=NC(=S)Nc2ccccc2F)c2ccccc2n1Cc1cccc(Cl)c1 do in these assays?
Rad51 HR inh: -21.4; Wee1 degr inh: -0.9; L major viab: 83.0*; CHOP inhibitor: 0.2; Arbovirus anti: -9.4; PKD1 kinase inh: 0.2

How did O=S(=O)(c1ccccc1Br)N1CCC(O)(c2cccnc2)CC1 do in these assays?
Rad51 HR inh: -7.9; Wee1 degr inh: -0.1; L major viab: -5.2; CHOP inhibitor: 3.3; Arbovirus anti: -7.1; PKD1 kinase inh: 0.0

Results for CCCC(=O)N1CCN(c2ccc(NC(=O)c3ccc([N+](=O)[O-])o3)cc2)CC1 ?
Wee1 degr inh: 8.0; L major viab: 100.5*; CHOP inhibitor: -55.2; Arbovirus anti: -31.9; PKD1 kinase inh: -1.2

Results for Cc1nn(-c2ccccc2)c(C)c1[N+](=O)[O-] ?
Wee1 degr inh: 0.9; L major viab: -2.9; CHOP inhibitor: 25.2; Arbovirus anti: 8.4; PKD1 kinase inh: 2.3

What do the screens show for `CCN(CC)CCNC(=O)C(=O)NCC1OCCN1C(=O)c1ccc2c(c1)OCO2` (configuration not stated)?
Rad51 HR inh: 1.0; Wee1 degr inh: -0.6; L major viab: 53.7*; CHOP inhibitor: 17.7; Arbovirus anti: 4.7; PKD1 kinase inh: 6.0

Results for CCOc1ccc(S(=O)(=O)N(CC(=O)N/N=C/c2cccs2)c2ccc(C)cc2)cc1 ?
Rad51 HR inh: -8.5; Wee1 degr inh: 7.7; L major viab: 23.3; CHOP inhibitor: 75.8*; Arbovirus anti: -12.8; PKD1 kinase inh: -1.9

Results for O=C(O)/C=C/C(O)c1ccc(Cl)cc1 (configuration not stated) ?
CHOP inhibitor: 1.6

How did CC(=O)N1CCCC(C(=O)c2ccc(Oc3ccccc3)cc2)C1 (configuration not stated) do in these assays?
Rad51 HR inh: -6.1; Wee1 degr inh: 0.1; L major viab: -9.3; CHOP inhibitor: 2.7; Arbovirus anti: 1.4; PKD1 kinase inh: -1.7

How did O=C(Cc1n[nH]c(=O)[nH]c1=O)N/N=C/CCc1ccccc1 do in these assays?
Rad51 HR inh: 13.8; Wee1 degr inh: 0.1; CHOP inhibitor: 14.3

Results for CC(=O)NC(c1ccccc1)c1c(O)ccc2ccccc12 (configuration not stated) ?
Wee1 degr inh: -1.3; L major viab: 37.3; CHOP inhibitor: -17.6; Arbovirus anti: 5.4; PKD1 kinase inh: 4.3

What do the screens show for `C=CC[C@H](N)C(=O)O`?
CHOP inhibitor: -3.6

Results for CCOc1ccc(NC(=S)N(C)C)cc1 ?
Rad51 HR inh: 8.6; Wee1 degr inh: 7.3; CHOP inhibitor: 9.6

What do the screens show for `COc1cc(C)nc(NC(=S)N(C)C(=O)c2ccccc2)n1`?
Rad51 HR inh: -0.2; Wee1 degr inh: 8.4; CHOP inhibitor: 8.6

Results for COc1ccc(/C=N/NC(=O)c2ccncc2)cc1CN1CCOCC1 ?
Rad51 HR inh: 11.0; Wee1 degr inh: -0.6; CHOP inhibitor: 4.9

Results for N=C1/C(=C\c2ccc(OCc3ccccc3)cc2)C(=O)N=C2SC(N3CCCC3)=NN12 ?
Rad51 HR inh: 5.6; Wee1 degr inh: -0.3; L major viab: -3.8; CHOP inhibitor: 2.3; Arbovirus anti: 10.5; PKD1 kinase inh: -6.5

How did Cc1c(Br)cc(C(=O)NCCCN2CCOCC2)c(C)c1C do in these assays?
Rad51 HR inh: 3.5; Wee1 degr inh: 0.2; L major viab: 61.1*; CHOP inhibitor: -29.2; Arbovirus anti: -3.7; PKD1 kinase inh: -2.7

What do the screens show for `Cc1ccc(Cl)cc1NC(=S)N/N=C/c1cccc2ccccc12`?
Rad51 HR inh: 9.6; Wee1 degr inh: 7.8; CHOP inhibitor: -36.2

How did CCC1CCCCN1CCNC(=O)C1CCN(S(=O)(=O)c2c(C)noc2C)CC1 (configuration not stated) do in these assays?
Rad51 HR inh: 3.3; Wee1 degr inh: 0.8; L major viab: 76.9*; CHOP inhibitor: 13.2; Arbovirus anti: -5.2; PKD1 kinase inh: 1.9

What do the screens show for `Cc1sc(-n2c(C)cc(/C=N/n3cnnc3)c2C)c(C#N)c1C`?
Rad51 HR inh: -6.5; Wee1 degr inh: -3.0; L major viab: 77.0*; CHOP inhibitor: 67.3; Arbovirus anti: -3.5; PKD1 kinase inh: -9.8

How did O=C1NC(=S)N(c2cccc(Cl)c2)C12CCCCC2 do in these assays?
Rad51 HR inh: -0.3; Wee1 degr inh: 3.2; L major viab: 52.2*; CHOP inhibitor: 57.2; Arbovirus anti: 1.5; PKD1 kinase inh: -1.0
